Assay results published in ChEMBL document CHEMBL1126988, “Quinolone antibacterials containing the new 7-[3-(1-aminoethyl)-1- pyrrolidinyl] side chain: the effects of the 1-aminoethyl moiety and its stereochemical configurations on potency and in vivo efficacy” (J Med Chem, 1993).
Converted amounts (≈) assume the structure as drawn.

Assays:
Type in all cases: functional
Enterobacter cloacae = assay: Minimum inhibitory concentration in vitro against Enterobacter cloacae MA 2646
Staphylococcus aureus [1] = assay: Minimum inhibitory concentration was evaluated in vitro against Staphylococcus aureus UC 76
Outline: (§1)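 Standard microtitration broth assay against a panel of 10 Gram-positive and Gram-negative organisms. MIC read in µg/mL and averaged over multiple experiments.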

Streptococcus pyogenes [2] = assay: Minimum inhibitory concentration was evaluated in vitro against Streptococcus pyogenes C 203; outline: as §1
Streptococcus pneumoniae = assay: Minimum inhibitory concentration was evaluated in vitro against Streptococcus pneumoniae SV-1; outline: as §1
Staphylococcus aureus [3] = assay: Minimum inhibitory concentration was evaluated in vitro against Staphylococcus aureus H 228; outline: as §1
Klebsiella pneumoniae = assay: Minimum inhibitory concentration was evaluated in vitro against Klebsiella pneumoniae MGH2; outline: as §1
Escherichia coli = assay: Antibacterial activity in vitro against Escherichia coli Vogel; outline: as §1
Enterococcus faecalis = assay: Minimum inhibitory concentration was evaluated in vitro against Enterococcus faecalis MGH-2; outline: as §1
Pseudomonas aeruginosa = assay: Minimum inhibitory concentration was evaluated in vitro against Pseudomonas aeruginosa UI-18; outline: as §1
Providencia rettgeri = assay: Minimum inhibitory concentration was evaluated in vitro against Providencia rettgeri M1771; outline: as §1
Streptococcus pyogenes [4] = assay: Compounds were evaluated in vivo for antibacterial activity for mouse protection against Streptococcus pyogenes C 203 after oral administration; settings: for ED50: Streptococcus pyogenes, C 203, po, read-out: PD50
Streptococcus pyogenes [5] = assay: Antibacterial activity measured as mouse protection against Streptococcus pyogenes C 203 after subcutaneous administration; settings: for ED50: Streptococcus pyogenes, C 203, sc, read-out: PD50
[6] = Enterobacter cloacae, read-out: MIC
[7] = Staphylococcus aureus, read-out: MIC
[8] = Streptococcus pyogenes, read-out: MIC
[9] = Streptococcus pneumoniae, read-out: MIC
[10] = Klebsiella pneumoniae, read-out: MIC
[11] = Escherichia coli, read-out: MIC
[12] = Enterococcus faecalis, read-out: MIC
[13] = Pseudomonas aeruginosa, read-out: MIC
[14] = Providencia rettgeri, read-out: MIC

Row | Compound | MIC (Enterobacter cloacae; [6]) [µg/mL] | MIC (Staphylococcus aureus [1]; [7]) [µg/mL] | MIC (Streptococcus pyogenes [2]; [8]) [µg/mL] | MIC (Streptococcus pneumoniae; [9]) [µg/mL] | MIC (Staphylococcus aureus [3]; [7]) [µg/mL] | MIC (Klebsiella pneumoniae; [10]) [µg/mL] | MIC (Escherichia coli; [11]) [µg/mL] | MIC (Enterococcus faecalis; [12]) [µg/mL] | MIC (Pseudomonas aeruginosa; [13]) [µg/mL] | MIC (Providencia rettgeri; [14]) [µg/mL] | ED50 (Streptococcus pyogenes [4]) [mg/kg] | ED50 (Streptococcus pyogenes [5]) [mg/kg] | other results
1 | CCN[C@H](C)[C@@H]1CCN(c2cc3c(cc2F)c(=O)c(C(=O)O)cn3C2CC2)C1 | 0.2 (≈ 0.516 µM) | 0.025 (≈ 0.0645 µM) | 0.05 (≈ 0.129 µM) | 0.05 (≈ 0.129 µM) | 0.1 (≈ 0.258 µM) | 0.4 (≈ 1.03 µM) | 0.2 (≈ 0.516 µM) | 0.1 (≈ 0.258 µM) | 6.3 (≈ 16.3 µM) | 0.8 (≈ 2.06 µM) | – | – | –
2 | CC(N)C1CCN(c2cc3c(c(N)c2F)c(=O)c(C(=O)O)cn3C2CC2)C1 (mixture of isomers) | 0.025 | 0.003 | 0.003 | 0.003 | 0.05 | 0.05 | 0.025 | 0.013 | 0.4 | 0.1 | 18 | 4 | –
3 | CCNCC1CCN(c2c(F)cc3c(=O)c(C(=O)O)cn(C4CC4)c3c2OC)C1 (centres undefined) | 0.1 (≈ 0.248 µM) | 0.006 (≈ 0.0149 µM) | 0.013 (≈ 0.0322 µM) | 0.013 (≈ 0.0322 µM) | 0.025 (≈ 0.062 µM) | 0.2 (≈ 0.496 µM) | 0.1 (≈ 0.248 µM) | 0.05 (≈ 0.124 µM) | 1.6 (≈ 3.97 µM) | 0.4 (≈ 0.991 µM) | 4 | 0.4 | –
4 | C[C@H](N)[C@H]1CCN(c2c(F)c(N)c3c(=O)c(C(=O)O)cn(C4CC4)c3c2F)C1 (stereo in doubt; 32F-S,R) | – | – | – | – | – | – | – | – | – | – | – | – | PD50 (Streptococcus pyogenes [4]): 14 mg/kg; MIC (Enterobacter cloacae): 0.1 µg/mL (≈ 0.255 µM); MIC (Staphylococcus aureus [1]): 0.006 µg/mL (≈ 0.0153 µM); MIC (Streptococcus pyogenes [2]): 0.013 µg/mL (≈ 0.0331 µM); MIC (Streptococcus pneumoniae): 0.013 µg/mL (≈ 0.0331 µM); MIC (Staphylococcus aureus [3]): 0.025 µg/mL (≈ 0.0637 µM); MIC (Klebsiella pneumoniae): 0.1 µg/mL (≈ 0.255 µM); MIC (Escherichia coli): 0.05 µg/mL (≈ 0.127 µM); MIC (Enterococcus faecalis): 0.05 µg/mL (≈ 0.127 µM); PD50 (Streptococcus pyogenes [5]): 4 mg/kg; MIC (Pseudomonas aeruginosa): 0.8 µg/mL (≈ 2.04 µM); MIC (Providencia rettgeri): 0.2 µg/mL (≈ 0.51 µM)
5 | COc1c(N2CCC(CN)C2)c(F)cc2c(=O)c(C(=O)O)cn(C3CC3)c12 (centres undefined) | 0.05 (≈ 0.133 µM) | 0.003 (≈ 0.00799 µM) | 0.003 (≈ 0.00799 µM) | 0.003 (≈ 0.00799 µM) | 0.025 (≈ 0.0666 µM) | 0.1 (≈ 0.266 µM) | 0.05 (≈ 0.133 µM) | 0.013 (≈ 0.0346 µM) | 0.8 (≈ 2.13 µM) | 0.1 (≈ 0.266 µM) | 11 | 0.6 | –
6 | CN[C@@H](C)[C@H]1CCN(c2cc3c(cc2F)c(=O)c(C(=O)O)cn3C2CC2)C1 | 0.4 (≈ 1.07 µM) | 0.2 (≈ 0.536 µM) | 0.4 (≈ 1.07 µM) | 0.4 (≈ 1.07 µM) | 1.6 (≈ 4.28 µM) | 0.8 (≈ 2.14 µM) | 0.4 (≈ 1.07 µM) | 0.8 (≈ 2.14 µM) | 6.3 (≈ 16.9 µM) | 3.1 (≈ 8.3 µM) | – | – | –
7 | CN[C@H](C)[C@@H]1CCN(c2cc3c(cc2F)c(=O)c(C(=O)O)cn3C2CC2)C1 | 0.2 (≈ 0.536 µM) | 0.05 (≈ 0.134 µM) | 0.05 (≈ 0.134 µM) | 0.05 (≈ 0.134 µM) | 0.2 (≈ 0.536 µM) | 0.4 (≈ 1.07 µM) | 0.1 (≈ 0.268 µM) | 0.2 (≈ 0.536 µM) | 1.6 (≈ 4.28 µM) | 0.8 (≈ 2.14 µM) | 36 | 3 | –
8 | C[C@@H](N)[C@@H]1CCN(c2nc3c(cc2F)c(=O)c(C(=O)O)cn3-c2ccc(F)cc2F)C1 | 0.1 (≈ 0.231 µM) | 0.025 (≈ 0.0578 µM) | 0.05 (≈ 0.116 µM) | 0.1 (≈ 0.231 µM) | 0.1 (≈ 0.231 µM) | 0.2 (≈ 0.463 µM) | 0.1 (≈ 0.231 µM) | 0.1 (≈ 0.231 µM) | 1.6 (≈ 3.7 µM) | 0.4 (≈ 0.925 µM) | – | – | –
9 | CN[C@@H](C)[C@H]1CCN(c2nc3c(cc2F)c(=O)c(C(=O)O)cn3C2CC2)C1 | 0.4 (≈ 1.07 µM) | 0.2 (≈ 0.534 µM) | 0.4 (≈ 1.07 µM) | 0.4 (≈ 1.07 µM) | 0.8 (≈ 2.14 µM) | 0.4 (≈ 1.07 µM) | 0.2 (≈ 0.534 µM) | 0.8 (≈ 2.14 µM) | 3.1 (≈ 8.28 µM) | 0.8 (≈ 2.14 µM) | 23 | 15 | –
10 | CCN[C@H](C)[C@@H]1CCN(c2c(F)cc3c(=O)c(C(=O)O)cn(C4CC4)c3c2C(F)(F)F)C1 | 1.6 (≈ 3.51 µM) | 0.05 (≈ 0.11 µM) | 0.1 (≈ 0.22 µM) | 0.05 (≈ 0.11 µM) | 0.05 (≈ 0.11 µM) | 1.6 (≈ 3.51 µM) | 0.8 (≈ 1.76 µM) | 0.1 (≈ 0.22 µM) | 6.3 (≈ 13.8 µM) | 3.1 (≈ 6.81 µM) | 2 | 0.8 | –
11 | CCN[C@@H](C)[C@H]1CCN(c2cc3c(cc2F)c(=O)c(C(=O)O)cn3C2CC2)C1 | 0.4 (≈ 1.03 µM) | 0.4 (≈ 1.03 µM) | 0.4 (≈ 1.03 µM) | 0.4 (≈ 1.03 µM) | 0.8 (≈ 2.06 µM) | 0.8 (≈ 2.06 µM) | 0.4 (≈ 1.03 µM) | 0.8 (≈ 2.06 µM) | 12.5 (≈ 32.3 µM) | 1.6 (≈ 4.13 µM) | – | – | –
